Measurements: ChEMBL document CHEMBL4706708, “Improving the solubility of anti-proliferative thieno[2,3-b]quinoline-2-carboxamides” (Bioorg Med Chem, 2021)
Values after ≈ are worked out from the molar mass of the structure shown.

Columns and labels:
[1] = tested on: HCT-116; test: Antiproliferative activity against human HCT-116 cells assessed as cell growth at 1 uM measured after 3 days by [3H]-thymidine incorporation assay relative to control; assay type: functional; conditions: HCT-116, 72 h, time 3 day, read-out: Activity
Method in brief: (§1)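 HCT116 and MDA-MB-231 cells from ATCC, seeded at 3000 cells/well, exposed to inhibitor for three days; 0.04 µCi 3H-thymidine added per well 5 h before harvest onto glass fibre filters, incorporation counted by scintillation and expressed relative to untreated controls. Triplicate wells, at least two independent experiments. Single-point screen at 1 µM; IC50 determined from varying concentrations.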

[2] = tested on: MDA-MB-231; test: Antiproliferative activity against human MDA-MB-231 cells assessed as cell growth at 1 uM measured after 3 days by [3H]-thymidine incorporation assay relative to control; assay type: functional; conditions: MDA-MB-231, 72 h, time 3 day, read-out: Activity; method in brief: as §1
[3] = Thermodynamic solubility of compound in water measured after 15 mins RP-HPLC analysis; assay type: physicochemical; conditions: read-out: Therm_solubility
[4] = tested on: MDA-MB-231; test: Antiproliferative activity against human MDA-MB-231 cells assessed as cell growth inhibition measured after 3 days by [3H]-thymidine incorporation assay; assay type: functional, cell-based; method in brief: as §1
[5] = tested on: HCT-116; test: Antiproliferative activity against human HCT-116 cells assessed as cell growth inhibition measured after 3 days by [3H]-thymidine incorporation assay; assay type: functional, cell-based; method in brief: as §1
[6] = Stability in water measured after 15 mins RP-HPLC analysis; assay type: physicochemical; conditions: buffer, 0.25 h

| SMILES | solubility thermodynamic at 0.25 h [3] | IC50 [4] | IC50 [5] | Stabilty [6] | growth at 1 µM [1] | growth at 1 µM [2] |
| --- | --- | --- | --- | --- | --- | --- |
| Cc1nc2sc(C(=O)Nc3cccc4ccccc34)c(N)c2cc1C(C)O (stereo not drawn) | 2.21 µg/mL (≈ 5.85 µM) | 0.081 µM | 0.171 µM |  | 1.7% | 9.9% |
| Nc1c(C(=O)Nc2cccc3ccccc23)sc2nc3c(cc12)CN(Cc1ccccc1)CC3 | 3.97 µg/mL (≈ 8.55 µM) | 0.644 µM | 0.64 µM |  | 4.7% | 19.3% |
| Cc1c(Cl)cccc1NC(=O)c1sc2nc3c(cc2c1N)CN(C)CC3 | 0.44 µg/mL (≈ 1.14 µM) |  |  | Unstable | 101% | 95.3% |
| CC(=O)c1cc2c(N)c(C(=O)Nc3ccccc3C)sc2nc1C | 1.49 µg/mL (≈ 4.39 µM) |  |  |  | 110% | 97.1% |
| CC(=O)c1cc2c(N)c(C(=O)Nc3ccnc4ccccc34)sc2nc1C | 0.26 µg/mL (≈ 0.691 µM) |  |  | Unstable | 102% | 91.6% |
| COc1cccc(NC(=O)c2sc3nc(C)c(C(C)=O)cc3c2N)c1C | 1.52 µg/mL (≈ 4.11 µM) |  |  |  | 96.8% | 99.7% |
| CC(=O)c1cc2c(N)c(C(=O)Nc3cccc4ccccc34)sc2nc1C | 1.08 µg/mL (≈ 2.88 µM) | 0.633 µM | 0.591 µM |  | 7.8% | 13.6% |
| CC(=O)c1cc2c(N)c(C(=O)Nc3cccc(Br)c3C)sc2nc1C | 1.15 µg/mL (≈ 2.75 µM) | 0.219 µM | 0.183 µM |  | 4% | 11% |
| Cc1c(Br)cccc1NC(=O)c1sc2nc3c(cc2c1N)CN(Cc1ccccc1)CC3 | 0.61 µg/mL (≈ 1.2 µM) | 0.122 µM | 0.151 µM |  | 1% | 3.5% |
| CC(=O)c1cc2c(N)c(C(=O)Nc3cccc(Cl)c3C)sc2nc1C | 1.63 µg/mL (≈ 4.36 µM) | 0.636 µM | 0.573 µM |  | 10% | 13.7% |
| Cc1c(Cl)cccc1NC(=O)c1sc2nc3c(cc2c1N)COCC3 | 1.15 µg/mL (≈ 3.08 µM) |  |  | Unstable | 78.1% | 50.9% |
| CC(=O)c1cc2c(N)c(C(=O)Nc3ccccc3)sc2nc1C | 3 µg/mL (≈ 9.22 µM) |  |  |  | 109% | 120% |

More lines, main results first:

| solubility thermodynamic at 0.25 h [3] | IC50 [4] | IC50 [5] | Stabilty [6] | SMILES | growth at 1 µM [1] | growth at 1 µM [2] |
| --- | --- | --- | --- | --- | --- | --- |
| 0.77 µg/mL (≈ 1.66 µM) | 0.15 µM | 0.193 µM |  | Cc1c(Cl)cccc1NC(=O)c1sc2nc3c(cc2c1N)CN(Cc1ccccc1)CC3 | 2.3% | 4% |
| 0.26 µg/mL (≈ 0.678 µM) |  |  | Unstable | CC(=O)c1cc2c(N)c(C(=O)Nc3cccc4c3OCCO4)sc2nc1C | 72.5% | 104% |
| 0.13 µg/mL (≈ 0.366 µM) |  |  |  | COc1ccc(NC(=O)c2sc3nc(C)c(C(C)=O)cc3c2N)cc1 | 82.9% | 84.6% |
| 0.68 µg/mL (≈ 1.92 µM) | 0.506 µM | 0.422 µM |  | CC(=O)c1cc2c(N)c(C(=O)Nc3cccc(C)c3C)sc2nc1C | 2.1% | 8.9% |
| 1.31 µg/mL (≈ 2.64 µM) | > 1 µM | > 1 µM |  | Cc1c(NC(=O)c2sc3nc4c(cc3c2N)CN(Cc2ccccc2)CC4)cccc1C(F)(F)F | 69.7% | 61.5% |
| 1.72 µg/mL (≈ 3.89 µM) | 0.162 µM | 0.201 µM |  | Cc1cccc(NC(=O)c2sc3nc4c(cc3c2N)CN(Cc2ccccc2)CC4)c1C | 1.5% | 4% |
| 2.41 µg/mL (≈ 6.41 µM) | 0.076 µM | 0.072 µM |  | Cc1nc2sc(C(=O)Nc3cccc(Cl)c3C)c(N)c2cc1C(C)O (stereo not drawn) | 2.2% | 11.7% |
